In PMC8590456 (Nature chemical biology, 2021):

What was measured:
[1] = test system: CRBN−/− cells (Jurkat and MOLT4); experiment: 3-day growth rate inhibition; assay type: cell-based, Human; settings: 72 h
In short: (§1)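 Cells were kept in RPMI 1640 with 10% FBS at 37 °C and 5% CO2, then plated at 6×10^3 cells/well for 24 h. Time 0 was read, then cells were dosed 10 nM–10 μM for 72 h. Viable cells were read by CellTiter-Glo luminescence. GR values, GR50 and GRmax were calculated from time-0 and 72-h data, with growth relative to DMSO. Mean ± s.d., n=3 biologically independent samples, representative of 2 experiments.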

Jurkat cells = experiment: 3' poly; assay type: cell-based, Human; settings: 8 h
In short: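 Poly(A) 3'-end libraries were sequenced. Metagene profiles of normalised reads span gene bodies ±2 kb, with sense and antisense reads shown separately. Differential expression used 3' UTR-associated poly(A)-site counts summed per gene. Intronic versus 3' UTR poly(A) usage was compared by odds ratio for transcripts with TPM > 1.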

Cyclin K = experiment: Immunoblot of Cyclin K protein level in Jurkat cells; assay type: cell-based, Human; settings: 6 h
CDK13 = CDK13 (Homo sapiens, UniProt Q14004); experiment: Immunoblot of CDK13 protein level in Jurkat cells; assay type: cell-based; settings: 6 h, indicated concentrations
Sequence of CDK13 (Q14004 whole entry): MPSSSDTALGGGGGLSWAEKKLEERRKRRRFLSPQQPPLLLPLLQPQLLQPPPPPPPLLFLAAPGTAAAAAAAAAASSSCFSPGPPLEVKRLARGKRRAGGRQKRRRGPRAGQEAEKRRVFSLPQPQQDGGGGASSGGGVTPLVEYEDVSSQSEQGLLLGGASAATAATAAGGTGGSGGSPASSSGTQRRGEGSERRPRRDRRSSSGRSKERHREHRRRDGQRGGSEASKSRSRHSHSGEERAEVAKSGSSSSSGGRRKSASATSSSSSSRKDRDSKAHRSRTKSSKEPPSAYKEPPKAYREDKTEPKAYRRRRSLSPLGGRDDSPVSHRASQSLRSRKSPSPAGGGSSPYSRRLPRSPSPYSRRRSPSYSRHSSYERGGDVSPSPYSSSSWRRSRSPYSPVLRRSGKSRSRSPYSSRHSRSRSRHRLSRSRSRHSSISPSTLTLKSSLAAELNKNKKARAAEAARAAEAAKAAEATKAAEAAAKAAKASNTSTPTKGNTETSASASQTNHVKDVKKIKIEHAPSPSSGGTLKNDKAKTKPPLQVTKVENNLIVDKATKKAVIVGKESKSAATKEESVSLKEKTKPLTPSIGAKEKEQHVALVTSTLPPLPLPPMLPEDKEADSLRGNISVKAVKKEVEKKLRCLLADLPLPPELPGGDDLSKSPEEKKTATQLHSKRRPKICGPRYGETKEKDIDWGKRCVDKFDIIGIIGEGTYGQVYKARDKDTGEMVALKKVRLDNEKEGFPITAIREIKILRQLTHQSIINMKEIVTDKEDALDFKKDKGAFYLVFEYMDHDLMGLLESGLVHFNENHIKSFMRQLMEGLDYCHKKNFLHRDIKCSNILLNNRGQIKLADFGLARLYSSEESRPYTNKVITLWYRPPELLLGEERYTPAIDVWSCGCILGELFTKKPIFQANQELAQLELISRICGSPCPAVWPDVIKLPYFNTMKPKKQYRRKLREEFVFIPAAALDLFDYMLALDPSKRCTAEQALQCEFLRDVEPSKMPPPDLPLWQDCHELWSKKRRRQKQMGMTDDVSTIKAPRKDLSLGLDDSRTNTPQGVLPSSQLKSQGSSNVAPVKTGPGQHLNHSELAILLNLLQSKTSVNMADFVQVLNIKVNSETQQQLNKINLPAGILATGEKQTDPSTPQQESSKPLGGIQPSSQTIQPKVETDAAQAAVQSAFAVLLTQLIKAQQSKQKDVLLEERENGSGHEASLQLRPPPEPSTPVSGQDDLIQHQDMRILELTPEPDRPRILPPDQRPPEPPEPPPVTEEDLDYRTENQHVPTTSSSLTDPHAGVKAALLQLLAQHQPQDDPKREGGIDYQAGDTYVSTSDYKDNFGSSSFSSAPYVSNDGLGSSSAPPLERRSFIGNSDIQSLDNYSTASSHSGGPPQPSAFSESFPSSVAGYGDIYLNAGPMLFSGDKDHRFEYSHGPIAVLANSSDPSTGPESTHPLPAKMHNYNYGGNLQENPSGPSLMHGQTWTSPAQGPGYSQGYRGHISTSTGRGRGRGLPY
Sequence of CDK13 (O75909 whole entry partner): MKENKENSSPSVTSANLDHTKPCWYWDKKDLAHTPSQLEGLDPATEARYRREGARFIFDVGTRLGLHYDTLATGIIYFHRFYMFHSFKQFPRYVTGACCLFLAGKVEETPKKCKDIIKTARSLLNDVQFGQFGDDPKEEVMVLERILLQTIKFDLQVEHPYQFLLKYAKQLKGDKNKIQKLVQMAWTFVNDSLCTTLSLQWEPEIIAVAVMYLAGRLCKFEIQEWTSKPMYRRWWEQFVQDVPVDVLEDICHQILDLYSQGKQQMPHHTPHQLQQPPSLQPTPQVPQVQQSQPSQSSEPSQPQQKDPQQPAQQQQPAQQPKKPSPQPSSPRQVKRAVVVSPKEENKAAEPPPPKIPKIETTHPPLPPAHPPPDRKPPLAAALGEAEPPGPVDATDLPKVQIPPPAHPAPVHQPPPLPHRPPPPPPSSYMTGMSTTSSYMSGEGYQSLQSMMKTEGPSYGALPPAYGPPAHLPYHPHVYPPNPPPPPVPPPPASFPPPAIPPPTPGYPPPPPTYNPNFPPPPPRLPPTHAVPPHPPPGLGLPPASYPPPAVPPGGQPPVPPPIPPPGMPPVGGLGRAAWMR
In short: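 Jurkat cells were treated 6 h with DMSO or CDK12 degraders at the indicated concentrations in a preliminary screen. Lysis was in NP40 buffer with protease and phosphatase inhibitors plus 1 mM PMSF. Immunoblots for CDK12, CDK13 and β-actin were imaged on an infrared scanner.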

[2] = test system: wild-type T-ALL cell lines (Jurkat and MOLT4); experiment: 3-day growth rate inhibition; assay type: cell-based, Human; settings: GR assay, 72 h
In short: as §1

CDK12 I733V/Cyclin K = CDK12 I733V/Cyclin K (Homo sapiens, UniProt Q9NYV4, I733V); experiment: 32P-labeled ATP mutated CDK12 kinase assay; assay type: biochemical; settings: recombinant I733V CDK12 vs wild type
In short: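 GST-CDK12 (714–1063) I733V (site-directed mutagenesis) and GST-cyclin K (1–267) were co-expressed with yeast CAK in Sf9 cells for 72 h. Purification was by GST affinity, TEV tag cleavage and size exclusion. The 0.2 μM complex was preincubated with varying compound concentrations for 5 min at 30 °C. Substrate and 0.2 mM [γ-32P]-ATP were added for 15 min at 30 °C. The reaction was stopped with 50 mM EDTA, spotted onto nitrocellulose, washed in phosphoric acid and scintillation-counted.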

Jurkat and MOLT4 cells = experiment: Cell cycle analysis by FACS; assay type: cell-based, Human; settings: 24 h, BSJ-4-116 50 nM, BSJ-4-116NC 100 nM
In short: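 Jurkat or MOLT4 cells (0.5×10^6) were treated 24 h. They were fixed in ice-cold 70% ethanol at −20 °C, treated with RNase A (0.5 mg/ml), stained with propidium iodide (50 µg/ml) and analysed by flow cytometry. […] is given as mean ± s.d. of n=2 biologically independent samples, representative of 2 experiments.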

CDK9 = CDK9 (Homo sapiens, UniProt P50750+Q96SW2); experiment: Immunoblot of CDK9 in parental and resistant cells; assay type: cell-based; settings: parental and resistant Jurkat and MOLT4 cells, 250 nM, 8 h
Sequence of CDK9 (P50750 whole entry): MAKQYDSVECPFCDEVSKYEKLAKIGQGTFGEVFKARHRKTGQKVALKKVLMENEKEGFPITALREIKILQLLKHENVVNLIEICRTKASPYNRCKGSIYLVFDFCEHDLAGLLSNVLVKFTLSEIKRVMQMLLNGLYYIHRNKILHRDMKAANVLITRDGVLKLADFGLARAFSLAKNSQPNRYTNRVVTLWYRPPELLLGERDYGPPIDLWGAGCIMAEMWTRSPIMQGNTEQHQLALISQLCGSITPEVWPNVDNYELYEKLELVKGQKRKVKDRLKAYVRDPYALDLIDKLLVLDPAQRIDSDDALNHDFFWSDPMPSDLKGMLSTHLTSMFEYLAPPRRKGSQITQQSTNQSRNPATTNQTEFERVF
Sequence of CDK9 (O60563 whole entry partner): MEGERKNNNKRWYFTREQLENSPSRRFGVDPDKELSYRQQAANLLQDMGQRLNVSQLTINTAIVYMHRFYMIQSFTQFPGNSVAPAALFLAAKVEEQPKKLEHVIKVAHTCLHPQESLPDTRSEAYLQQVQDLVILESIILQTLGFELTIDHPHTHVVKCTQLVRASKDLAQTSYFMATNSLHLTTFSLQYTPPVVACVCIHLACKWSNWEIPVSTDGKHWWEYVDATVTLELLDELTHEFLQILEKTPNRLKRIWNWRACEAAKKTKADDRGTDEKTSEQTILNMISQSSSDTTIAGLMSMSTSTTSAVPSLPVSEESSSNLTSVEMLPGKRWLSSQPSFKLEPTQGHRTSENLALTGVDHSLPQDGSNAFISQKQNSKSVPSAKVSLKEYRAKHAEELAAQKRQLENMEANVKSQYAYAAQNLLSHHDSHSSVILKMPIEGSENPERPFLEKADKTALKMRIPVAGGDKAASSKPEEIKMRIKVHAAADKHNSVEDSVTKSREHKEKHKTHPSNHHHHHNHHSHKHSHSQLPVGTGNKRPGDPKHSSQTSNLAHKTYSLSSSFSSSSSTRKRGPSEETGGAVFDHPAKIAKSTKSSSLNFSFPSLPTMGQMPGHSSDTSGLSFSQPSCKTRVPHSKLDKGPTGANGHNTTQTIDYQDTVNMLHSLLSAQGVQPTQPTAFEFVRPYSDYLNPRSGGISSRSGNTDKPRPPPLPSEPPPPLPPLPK
Sequence of CDK9 (Q96SW2 whole entry): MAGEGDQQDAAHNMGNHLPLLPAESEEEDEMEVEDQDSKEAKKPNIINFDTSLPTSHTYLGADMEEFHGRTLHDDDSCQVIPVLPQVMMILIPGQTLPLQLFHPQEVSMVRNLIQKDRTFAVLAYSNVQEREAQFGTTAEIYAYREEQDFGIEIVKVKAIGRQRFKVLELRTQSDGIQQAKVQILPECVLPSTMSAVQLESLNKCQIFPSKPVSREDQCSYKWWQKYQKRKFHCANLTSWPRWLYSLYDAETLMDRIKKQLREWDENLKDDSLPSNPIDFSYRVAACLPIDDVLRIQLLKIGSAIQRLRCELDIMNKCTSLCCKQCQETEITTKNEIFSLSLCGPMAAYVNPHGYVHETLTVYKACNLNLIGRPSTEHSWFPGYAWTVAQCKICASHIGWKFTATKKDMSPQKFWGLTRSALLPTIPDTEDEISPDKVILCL
Sequence of CDK9 (Q16531 whole entry partner): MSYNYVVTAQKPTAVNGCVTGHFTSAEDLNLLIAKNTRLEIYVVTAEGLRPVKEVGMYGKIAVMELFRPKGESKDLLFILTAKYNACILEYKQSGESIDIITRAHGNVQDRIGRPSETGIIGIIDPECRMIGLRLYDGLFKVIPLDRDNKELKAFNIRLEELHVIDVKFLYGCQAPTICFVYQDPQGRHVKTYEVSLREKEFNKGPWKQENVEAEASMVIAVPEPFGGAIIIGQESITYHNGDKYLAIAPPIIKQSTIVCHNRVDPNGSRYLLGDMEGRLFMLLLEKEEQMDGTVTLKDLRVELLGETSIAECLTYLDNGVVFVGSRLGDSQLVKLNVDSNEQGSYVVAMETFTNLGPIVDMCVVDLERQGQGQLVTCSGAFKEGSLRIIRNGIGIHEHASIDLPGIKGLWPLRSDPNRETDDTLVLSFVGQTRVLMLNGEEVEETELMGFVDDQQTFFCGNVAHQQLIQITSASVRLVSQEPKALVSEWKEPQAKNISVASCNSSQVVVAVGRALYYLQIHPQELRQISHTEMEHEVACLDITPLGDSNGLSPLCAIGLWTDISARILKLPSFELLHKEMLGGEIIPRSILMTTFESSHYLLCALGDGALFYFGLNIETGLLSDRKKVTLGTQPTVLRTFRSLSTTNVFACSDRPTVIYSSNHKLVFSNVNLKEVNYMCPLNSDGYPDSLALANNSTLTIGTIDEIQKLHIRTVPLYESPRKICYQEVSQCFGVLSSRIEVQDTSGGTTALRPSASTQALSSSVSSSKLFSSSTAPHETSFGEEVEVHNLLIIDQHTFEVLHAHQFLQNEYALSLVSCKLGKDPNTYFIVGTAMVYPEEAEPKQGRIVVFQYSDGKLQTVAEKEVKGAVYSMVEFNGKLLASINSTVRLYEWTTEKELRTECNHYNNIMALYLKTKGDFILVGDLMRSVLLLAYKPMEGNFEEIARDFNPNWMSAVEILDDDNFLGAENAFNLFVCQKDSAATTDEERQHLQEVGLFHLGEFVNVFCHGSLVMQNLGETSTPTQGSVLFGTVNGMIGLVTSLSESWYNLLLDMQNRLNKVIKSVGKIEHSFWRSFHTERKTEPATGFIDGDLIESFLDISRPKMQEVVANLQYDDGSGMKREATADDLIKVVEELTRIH
In short: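 Parental and resistant Jurkat and MOLT4 cells were treated 8 h with DMSO, CDK12 degraders or a CDK9 degrader (250 nM). Lysis was in NP40 buffer with protease and phosphatase inhibitors plus 1 mM PMSF. Immunoblots for CDK12 and CDK9, with GAPDH loading control, were imaged on an infrared scanner. Representative of n=2 independent experiments.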

SMILES	sensitivity of CRBN−/− cells in GR assay [1]	genes differentially expressed vs DMSO control cells (Jurkat cells; 50 nM)	Cyclin K protein level (Cyclin K)	CDK13 protein level (CDK13)	fold less potent than BSJ-4-116 [2]	annotated terminal or 3' poly(A) sites (metagene analysis) (Jurkat cells)	downregulated transcripts (Jurkat cells; BSJ-4-116 50 nM, THZ531 250 nM, FDR <= 0.01)	effect of I733V on binding affinity in in vitro kinase assay (CDK12 I733V/Cyclin K)	cell cycle distribution (Jurkat and MOLT4 cells)	sensitivity of resistant cells to CDK9 degrader (CDK9)
CC(C)S(=O)(=O)c1ccccc1Nc1nc(N[C@@H]2CCCN(CCCCCCCNC(=O)COc3cccc4c3C(=O)N(C3CCC(=O)N(C)C3=O)C4=O)C2)ncc1Cl (stereo partly shown) [BSJ-4-116NC]	responding similarly	1 gene	no effect	no effect	10 fold	–	–	–	–	–
CN(C)C/C=C/C(=O)Nc1ccc(C(=O)N2CCC[C@@H](Nc3ncc(Cl)c(-c4c[nH]c5ccccc45)n3)C2)cc1 [THZ531]	responding similarly	–	no effect	no effect	–	significant loss	7050	loss of binding affinity	accumulation of G2/M cells	–
CC(C)(C)c1cnc(CSc2cnc(NC(=O)C3CCN(CC(=O)NCCOCCOCCOCCNc4cccc5c4C(=O)N(C4CCC(=O)NC4=O)C5=O)CC3)s2)o1 (stereo not shown) [THAL-SNS-032]	–	–	–	–	–	–	–	–	–	remained equally sensitive
